These results are taken from ChEMBL document CHEMBL1136695, “Novel and selective imidazole-containing biphenyl inhibitors of protein farnesyltransferase” (Bioorg Med Chem Lett, 2003).

As a reminder, the EC50 is the concentration that produces a half-maximal response. By IC50 is commonly meant the point on the concentration scale where inhibition reaches its midpoint. Low values mean inhibition by little substance, high ones a need for much substance. As a reminder, the half-life is the time in which the quantity being followed falls by half. A high value points to slow decline. Usually bioavailability stands for dose-corrected exposure relative to a reference, in per cent. A high value points to good availability. What is called inhibition is how much of the control response was suppressed. The low end stands for a weak effect, the high end for a strong effect.

Values joined by “and” are separate entries in the source; they are usually repeats but may differ in a detail not shown here. Equal values may be shown once.

Data set [1] relates to NIH3T3. Briefly: Effective concentration against Ha-RAS processing in NIH3T3 ras-transformed cells. It is filed as functional, cell-based. Particulars: Mus musculus.
The target of data set [2] is Protein farnesyltransferase (Bos taurus, UniProt P29702+P49355). Briefly: In vitro inhibitory activity against farnesyltransferase (FTase). Format: protein-complex assay. The method in brief:
(§1)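 FTase and GGTase1 enzymes purified from bovine brain; inhibition measured in vitro by scintillation proximity assay (SPA), IC50 determined.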

Data set [3] can be described thus: Half-life time in rat was determined. It is filed as ADME, organism-based. Particulars: in vivo.
A short description of data set [4]: Oral bioavailability in rat. The note with it: in vivo. Format: ADME, organism-based.
Data set [5] deals with Geranylgeranyl transferase type I (Bos taurus, UniProt P29702+Q5EAD5). Put plainly: In vitro inhibition of geranylgeranyltransferase. It is filed as protein-complex assay. The method in brief:
as §1

In data set [6] the test system is NIH3T3. Briefly: Inhibitory activity against NIH3T3 ras-transformed cells at 1 uM. Format: functional. The note with it: Mus musculus.

The compound `Cn1cncc1[C@@](N)(c1ccc(Cl)cc1)c1ccc2c(c1)c(-c1cccc(Cl)c1)cc(=O)n2C` [TIPIFARNIB] returned an EC50 with NIH3T3 [1] of 2 nM. The IC50 in data set [2] came to 0.57 nM.

Take `Cn1cncc1CN(Cc1cccc(C#N)c1)c1ccc(C#N)c(-c2cccc3ccccc23)c1`: in data set [3], the half-life was < 1 h. In data set [4], this compound had a bioavailability of 10%. The compound also returned an EC50 in the data set on NIH3T3 [1] of 50 nM. This compound also returned an IC50 in data set [5] of 150 nM.

On to `CCCCN(CCC1CCCCC1)Cc1ccc(C(=O)N[C@@H](CCSC)C(=O)O)c(-c2ccccc2C)c1`, for which, in data set [2], inhibition was half-maximal at 1 nM (IC50).

In turn, `Cc1ccccc1-c1cc(C(OCc2ccccc2)c2cncn2C)ccc1C#N` (stereo not given) gave an IC50 in data set [2] of 65 nM.

Take `Cn1cncc1CN(c1ccc(C#N)c(-c2cccc3ccccc23)c1)S(=O)(=O)c1ccccc1`: the values for the IC50 in data set [5] and in data set [2] were 1900 nM and 18 nM, respectively.

Compound `Cn1cncc1CN(Cc1ccc(C#N)cc1)c1ccc(C#N)c(-c2cccc3ccccc23)c1` displayed an inhibition at 1 µM in the data set with NIH3T3 [6] of 64%. The IC50 was 1000 nM in data set [5] and 1.5 nM in data set [2].

As to `Cc1ccccc1-c1cc(N(Cc2ccccc2)Cc2cncn2C)ccc1C#N`, the midpoint of inhibition in data set [2], the IC50, lay at 11 nM.

`Cc1ccccc1-c1cc(NCc2cncn2C)ccc1C#N` registered an IC50 in data set [2] of 1000 nM.

Consider `Cn1cncc1CN(Cc1ccccc1)c1ccc(C#N)c(-c2cccc3ccccc23)c1`, for which the IC50 in data set [2] was 1.5 nM and 11 nM.

With `Cc1ccccc1-c1cc(N(Cc2cccc(C#N)c2)Cc2cncn2C)ccc1C#N`, the EC50 in the data set on NIH3T3 [1] came to 70 nM. The results for the IC50 in data set [5] and in data set [2] were 1200 nM and 0.97 nM, respectively.

In the case of `NC(=O)N1CCC(CC(=O)N2CCC([C@H]3c4ncc(Br)cc4CCc4cc(Cl)cc(Br)c43)CC2)CC1` [LONAFARNIB], in the data set with NIH3T3 [1], the EC50 is 160 nM. In data set [2], the IC50 is 7.8 nM.

As to `Cc1ccccc1-c1cc(N(Cc2ccc(C#N)cc2)Cc2cncn2C)ccc1C#N`, at 1 µM the inhibition in the data set with NIH3T3 [6] was 29%. Besides, the IC50 in data set [5] came to 1000 nM; in data set [2], 10 nM.

`Cn1cncc1CN(Cc1cccc(Cl)c1)c1ccc(C#N)c(-c2cccc3ccccc23)c1`: in the data set with NIH3T3 [6], 1 µM produced 45% inhibition. The IC50 in data set [5] turned out to be 230 nM; in data set [2], 0.45 nM.

Regarding `Cc1ccccc1-c1cc(N(Cc2ccccc2)Cc2cnc[nH]2)ccc1C#N`, inhibition in data set [2] was half-maximal at 84 nM (IC50).

Regarding `Cn1cncc1CN(c1ccc(C#N)c(-c2cccc3ccccc23)c1)C1CCCCC1`, the results for the IC50 in data set [5] and in data set [2] were 180 nM and 1.9 nM, respectively.

`Cn1cncc1CN(C(=O)c1ccccc1)c1ccc(C#N)c(-c2cccc3ccccc23)c1`: the IC50 in data set [5] was 310 nM; in data set [2], 14 nM.

As for `Cn1cncc1CN(Cc1ccnc(C#N)c1)c1ccc(C#N)c(-c2cccc3ccccc23)c1`, a half-maximal effect in the data set with NIH3T3 [1] (EC50) was put at 80 nM. Besides, the IC50 in data set [5] worked out at 650 nM; in data set [2], 0.37 nM.
